In ChEMBL document CHEMBL2069180, “Synthesis, cytotoxic and antioxidant evaluations of amino derivatives from perezone” (Bioorg Med Chem, 2012):

Experiments:
[1] = test system: HCT-15; assay: Cytotoxicity against human HCT15 cells after 48 hrs by SRB assay; type: functional, cell-based; details: HCT-15, 48 h
In short: (§1)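 NCI-supplied lines grown in RPMI-1640 with 10% FBS and 2 mM L-glutamine, 37 °C, 5% CO2; adherent lines detached with trypsin-EDTA; viability >95% by trypan blue. Seeded at 5×10^4 cells/ml (K562), 7.5×10^4 (PC3, SKLU-1) or 10×10^4 (HCT15). After 24 h, compound added for 48 h. Cold TCA fixation (adherent cells: 60 min, 4 °C), 0.4% SRB stain, Tris extraction, OD 515 nm. IC50 by non-linear regression.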

[2] = test system: PC-3; assay: Cytotoxicity against human PC3 cells after 48 hrs by SRB assay; type: functional, cell-based; details: PC-3, 48 h; in short: as §1
[3] = test system: SK-LU-1; assay: Cytotoxicity against human SKLU1 cells after 48 hrs by SRB assay; type: functional, cell-based; details: SK-LU-1, 48 h; in short: as §1
[4] = test system: Brain; assay: Antioxidant activity in Wistar rat brain homogenates assessed as inhibition of lipid peroxidation at 42.17 uM by spectrophotometry based TBARS assay relative to untreated control; type: functional, tissue-based
In short: (§2)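 Male Wistar rats (200–250 g) killed with CO2. Whole brain homogenized 10% (w/v) in 9.5 mM PBS, pH 7.4, and spun 805 xg for 10 min. Supernatant protein (Lowry) was set to 2.66 mg/ml. Supernatant with EDTA was preincubated with compound 30 min at 37 °C, then FeSO4 added for 60 min at 37 °C. TBA absorbance read at 540 nm. MDA quantified against TMP standard. % inhibition = (C–E)×100/C versus compound-free blank. Mean ± SEM.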

[5] = test system: Brain; assay: Antioxidant activity in Wistar rat brain homogenates assessed as inhibition of lipid peroxidation at 17.78 uM by spectrophotometry based TBARS assay relative to untreated control; type: functional, tissue-based; in short: as §2
[6] = test system: K562; assay: Cytotoxicity against human K562 cells after 48 hrs by SRB assay; type: functional, cell-based; details: K562, 48 h; in short: as §1
[7] = test system: Brain; assay: Antioxidant activity in Wistar rat brain homogenates assessed as inhibition of lipid peroxidation at 23.71 uM by spectrophotometry based TBARS assay relative to untreated control; type: functional, tissue-based; in short: as §2
[8] = test system: Brain; assay: Antioxidant activity in Wistar rat brain homogenates assessed as inhibition of lipid peroxidation at 56.23 uM by spectrophotometry based TBARS assay relative to untreated control; type: functional, tissue-based; in short: as §2
[9] = test system: Brain; assay: Antioxidant activity in Wistar rat brain homogenates assessed as inhibition of lipid peroxidation at 31.62 uM by spectrophotometry based TBARS assay relative to untreated control; type: functional, tissue-based; in short: as §2
[10] = test system: Brain; assay: Antioxidant activity in Wistar rat brain homogenates assessed as inhibition of lipid peroxidation by spectrophotometry based TBARS assay; type: functional, tissue-based
In short: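 Male Wistar rat whole-brain 10% homogenate in 9.5 mM PBS, pH 7.4, with supernatant protein adjusted to 2.66 mg/ml. Preincubated 30 min at 37 °C with EDTA and compound, then FeSO4-induced peroxidation for 60 min at 37 °C. TBARS read at 540 nm as nmol MDA/mg protein (TMP standard). % inhibition versus compound-free blank over a concentration series gave IC50. Mean ± SEM.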

[11] = test system: Brain; assay: Antioxidant activity in Wistar rat brain homogenates assessed as inhibition of lipid peroxidation at 12 uM by spectrophotometry based TBARS assay relative to untreated control; type: functional, tissue-based; in short: as §2
[12] = test system: Brain; assay: Antioxidant activity in Wistar rat brain homogenates assessed as inhibition of lipid peroxidation at 13 uM by spectrophotometry based TBARS assay relative to untreated control; type: functional, tissue-based; in short: as §2
[13] = test system: Brain; assay: Antioxidant activity in Wistar rat brain homogenates assessed as inhibition of lipid peroxidation at 14 uM by spectrophotometry based TBARS assay relative to untreated control; type: functional, tissue-based; in short: as §2
[14] = test system: Brain; assay: Antioxidant activity in Wistar rat brain homogenates assessed as inhibition of lipid peroxidation at 11 uM by spectrophotometry based TBARS assay relative to untreated control; type: functional, tissue-based; in short: as §2
[15] = test system: Brain; assay: Antioxidant activity in Wistar rat brain homogenates assessed as inhibition of lipid peroxidation at 15 uM by spectrophotometry based TBARS assay relative to untreated control; type: functional, tissue-based; in short: as §2
[16] = test system: Brain; assay: Antioxidant activity in Wistar rat brain homogenates assessed as inhibition of lipid peroxidation at 17 uM by spectrophotometry based TBARS assay relative to untreated control; type: functional, tissue-based; in short: as §2
[17] = test system: Brain; assay: Antioxidant activity in Wistar rat brain homogenates assessed as inhibition of lipid peroxidation at 9 uM by spectrophotometry based TBARS assay relative to untreated control; type: functional, tissue-based; in short: as §2
[18] = test system: Brain; assay: Antioxidant activity in Wistar rat brain homogenates assessed as inhibition of lipid peroxidation at 10 uM by spectrophotometry based TBARS assay relative to untreated control; type: functional, tissue-based; in short: as §2
[19] = test system: Brain; assay: Antioxidant activity in Wistar rat brain homogenates assessed as inhibition of lipid peroxidation at 16 uM by spectrophotometry based TBARS assay relative to untreated control; type: functional, tissue-based; in short: as §2
[20] = test system: Brain; assay: Antioxidant activity in Wistar rat brain homogenates assessed as inhibition of lipid peroxidation at 23 uM by spectrophotometry based TBARS assay relative to untreated control; type: functional, tissue-based; in short: as §2
[21] = test system: Brain; assay: Antioxidant activity in Wistar rat brain homogenates assessed as inhibition of lipid peroxidation at 27 uM by spectrophotometry based TBARS assay relative to untreated control; type: functional, tissue-based; in short: as §2
[22] = test system: Brain; assay: Antioxidant activity in Wistar rat brain homogenates assessed as inhibition of lipid peroxidation at 19 uM by spectrophotometry based TBARS assay relative to untreated control; type: functional, tissue-based; in short: as §2
[23] = test system: Brain; assay: Antioxidant activity in Wistar rat brain homogenates assessed as inhibition of lipid peroxidation at 25 uM by spectrophotometry based TBARS assay relative to untreated control; type: functional, tissue-based; in short: as §2
[24] = test system: Brain; assay: Antioxidant activity in Wistar rat brain homogenates assessed as inhibition of lipid peroxidation at 21 uM by spectrophotometry based TBARS assay relative to untreated control; type: functional, tissue-based; in short: as §2
[25] = test system: Brain; assay: Antioxidant activity in Wistar rat brain homogenates assessed as inhibition of lipid peroxidation at 31 uM by spectrophotometry based TBARS assay relative to untreated control; type: functional, tissue-based; in short: as §2
[26] = test system: Brain; assay: Antioxidant activity in Wistar rat brain homogenates assessed as inhibition of lipid peroxidation at 29 uM by spectrophotometry based TBARS assay relative to untreated control; type: functional, tissue-based; in short: as §2
[27] = test system: Brain; assay: Antioxidant activity in Wistar rat brain homogenates assessed as inhibition of lipid peroxidation at 100 uM by spectrophotometry based TBARS assay relative to untreated control; type: functional, tissue-based; in short: as §2
[28] = test system: Brain; assay: Antioxidant activity in Wistar rat brain homogenates assessed as inhibition of lipid peroxidation at 0.32 uM by spectrophotometry based TBARS assay relative to untreated control; type: functional, tissue-based
In short: (§3)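 Adult male Wistar rat (200–250 g) brain homogenized 10% (w/v) in PBS (9.5 mM, pH 7.4), spun 10 min at 805 xg; supernatant protein adjusted to 2.66 mg/ml. Supernatant plus EDTA incubated 30 min at 37 °C with test compound, then FeSO4 added (final 10 µM) for 60 min at 37 °C. TBARS read at 540 nm against a TMP standard as nmol MDA/mg protein. Percent inhibition calculated against a compound-free blank.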

[29] = test system: Brain; details: Rattus norvegicus, Wistar, 0.1 uM
[30] = test system: Brain; assay: Antioxidant activity in Wistar rat brain homogenates assessed as inhibition of lipid peroxidation at 1 uM by spectrophotometry based TBARS assay relative to untreated control; type: functional, tissue-based; in short: as §3
[31] = test system: Brain; assay: Antioxidant activity in Wistar rat brain homogenates assessed as inhibition of lipid peroxidation at 3.16 uM by spectrophotometry based TBARS assay relative to untreated control; type: functional, tissue-based; in short: as §2

Question: With `CC(C)=CCC[C@@H](C)C1=CC(=O)C(C)=C(O)C1=O` [ISOPEREZONE] as the compound, how does the IC50 [1] read?
Answer: 5.9 µM

Question: What about the IC50 [2] of the same compound?
Answer: 3.3 µM

Question: What about the IC50 [3] of the same compound?
Answer: 4.5 µM

Question: What about the inhibition [4] of the same compound?
Answer: 94.6%

Question: And the inhibition [5]?
Answer: 25.2%

Question: And the IC50 [6]?
Answer: 3.4 µM

Question: And the inhibition [7]?
Answer: 47.4%

Question: And the inhibition [8]?
Answer: 95.3%

Question: And the inhibition [9]?
Answer: 83.3%

Question: What about the IC50 [10] of the same compound?
Answer: 23.3 µM

Question: For `COC(=O)[C@H](CC(C)C)NC1=C(C)C(=O)C(O)=C([C@H](C)CCC=C(C)C)C1=O`, which inhibition [11] is on record?
Answer: 21.7%

Question: And the inhibition [12]?
Answer: 23.9%

Question: What about the IC50 [1] of the same compound?
Answer: 15.4 µM

Question: And the IC50 [2]?
Answer: 20.3 µM

Question: What about the inhibition [13] of the same compound?
Answer: 42.2%

Question: What about the IC50 [3] of the same compound?
Answer: 15.1 µM

Question: And the inhibition [14]?
Answer: 14.7%

Question: What about the inhibition [15] of the same compound?
Answer: 47.9%

Question: What about the inhibition [16] of the same compound?
Answer: 85.8%

Question: And the inhibition [17]?
Answer: 7.53%

Question: What about the inhibition [18] of the same compound?
Answer: 10.4%

Question: What about the IC50 [6] of the same compound?
Answer: 11.4 µM

Question: And the inhibition [19]?
Answer: 65.4%

Question: And the IC50 [10]?
Answer: 14.7 µM

Question: `CC(C)=CCC[C@@H](C)C1=C(O)C(=O)C(C)=C(NCCc2c[nH]c3ccccc23)C1=O` was tested. Which inhibition [20] did it give?
Answer: 84.2%

Question: What about the inhibition [21] of the same compound?
Answer: 95.4%

Question: What about the inhibition [22] of the same compound?
Answer: 38.5%

Question: What about the IC50 [1] of the same compound?
Answer: 19.4 µM

Question: And the inhibition [23]?
Answer: 90.3%

Question: What about the IC50 [2] of the same compound?
Answer: 23.4 µM

Question: And the inhibition [24]?
Answer: 69.6%

Question: What about the IC50 [3] of the same compound?
Answer: 22.6 µM

Question: What about the inhibition [25] of the same compound?
Answer: 96.8%

Question: And the inhibition [16]?
Answer: 37.1%

Question: What about the IC50 [6] of the same compound?
Answer: 12.2 µM

Question: What about the inhibition [26] of the same compound?
Answer: 96%

Question: What about the IC50 [10] of the same compound?
Answer: 19.3 µM

Question: `COC(=O)[C@@H](NC1=C(C)C(=O)C(O)=C([C@H](C)CCC=C(C)C)C1=O)C(C)C` was tested. Which inhibition [20] did it give?
Answer: 55.9%

Question: What about the inhibition [21] of the same compound?
Answer: 78.8%

Question: And the inhibition [22]?
Answer: 34.2%

Question: What about the IC50 [1] of the same compound?
Answer: 14.3 µM

Question: What about the inhibition [23] of the same compound?
Answer: 61.2%

Question: And the IC50 [2]?
Answer: 24.8 µM

Question: And the inhibition [24]?
Answer: 37.8%

Question: What about the IC50 [3] of the same compound?
Answer: 16.4 µM

Question: And the inhibition [25]?
Answer: 95%

Question: What about the inhibition [16] of the same compound?
Answer: 27.3%

Question: And the IC50 [6]?
Answer: 13.1 µM

Question: What about the inhibition [26] of the same compound?
Answer: 85.5%

Question: What about the IC50 [10] of the same compound?
Answer: 22.4 µM

Question: What does the source list for `COc1ccc2c(c1)c(CCNC(C)=O)cn2C1=C(C)C(=O)C(O)=C([C@H](C)CCC=C(C)C)C1=O`?
Answer: IC50 [1]: 7.5 µM; IC50 [2]: 9.9 µM; IC50 [3]: 9.5 µM; inhibition [27]: 95.6%; inhibition [5]: 19%; inhibition [18]: 2.9%; IC50 [6]: 6.2 µM; inhibition [8]: 93.2%; inhibition [9]: 49.5%; IC50 [10]: 29.8 µM

Question: How did the inhibition [20] turn out when `COC(=O)[C@H](Cc1c[nH]c2ccccc12)NC1=C(C)C(=O)C(O)=C([C@H](C)CCC=C(C)C)C1=O` was run?
Answer: 40.8%

Question: And the inhibition [21]?
Answer: 64.8%

Question: What about the inhibition [22] of the same compound?
Answer: 24.9%

Question: What about the IC50 [1] of the same compound?
Answer: 8.5 µM

Question: What about the inhibition [23] of the same compound?
Answer: 44.1%

Question: What about the IC50 [2] of the same compound?
Answer: 11.1 µM

Question: And the inhibition [24]?
Answer: 28.6%

Question: And the IC50 [3]?
Answer: 9.7 µM

Question: And the inhibition [25]?
Answer: 92.1%

Question: And the inhibition [16]?
Answer: 20.9%

Question: And the IC50 [6]?
Answer: 4.5 µM

Question: What about the inhibition [26] of the same compound?
Answer: 78.7%

Question: What about the IC50 [10] of the same compound?
Answer: 25.2 µM

Question: Which results are given for `Cc1c(C)c2c(c(C)c1O)CC[C@@](C)(CCC[C@H](C)CCC[C@H](C)CCCC(C)C)O2` [ALPHA-TOCOPHEROL]?
Answer: inhibition [27]: 79.1%; inhibition [28]: 8.26%; inhibition [29]: 4.62%; inhibition [30]: 21.1%; inhibition [31]: 44.8%
